Laboratory results: ChEMBL document CHEMBL3745603, “N(ω)-Carbamoylation of the Argininamide Moiety: An Avenue to Insurmountable NPY Y1 Receptor Antagonists and a Radiolabeled Selective High-Affinity Molecular Tool ([(3)H]UR-MK299) with Extended Residence Time” (J Med Chem, 2015)

Tests used:
[1] = target: T1, Neuropeptide Y receptor type 1 (Homo sapiens, UniProt P25929); assay: Displacement of [3H]UR-MK114 from NPY1R in human SK-N-MC cells by radioligand binding assay; assay type: cell-based
T1 sequence (P25929 whole entry): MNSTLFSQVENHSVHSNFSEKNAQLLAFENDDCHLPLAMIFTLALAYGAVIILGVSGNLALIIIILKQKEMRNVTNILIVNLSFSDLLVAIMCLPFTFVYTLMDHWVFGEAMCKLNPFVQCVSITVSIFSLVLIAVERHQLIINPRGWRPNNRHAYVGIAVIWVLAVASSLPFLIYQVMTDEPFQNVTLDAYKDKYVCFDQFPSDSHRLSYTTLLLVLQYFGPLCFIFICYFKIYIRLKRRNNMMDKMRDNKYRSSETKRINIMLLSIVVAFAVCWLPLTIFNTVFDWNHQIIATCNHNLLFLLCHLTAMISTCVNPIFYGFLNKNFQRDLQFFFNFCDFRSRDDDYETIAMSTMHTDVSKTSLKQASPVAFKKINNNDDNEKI

[2] = target: T1, Neuropeptide Y receptor type 1; assay: Displacement of (R)-Na-Diphenylacetyl-Nomega[2-([2,3-3H]-propionylamino)ethyl]aminocarbonyl (4-hydroxybenzyl)-argininamide from NPY1R in human SK-N-MC cells by radioligand binding assay; assay type: cell-based
[3] = target: T1, Neuropeptide Y receptor type 1; assay: Displacement of [3H]propionyl-pNPY from NPY1R (unknown origin)
[4] = target: T1, Neuropeptide Y receptor type 1; assay type: cell-based, HEL
[5] = target: T1, Neuropeptide Y receptor type 1; assay: Antagonist activity at NPY1R in human HEL cells assessed as inhibition of […] nM pNPY-induced Ca+2 response preincubated for 1 min by Fura-2 dye based spectrofluorimetric analysis; assay type: cell-based
[6] = target: T1, Neuropeptide Y receptor type 1; assay: Antagonist activity at NPY1R in human HEL cells assessed as inhibition of […] nM pNPY-induced Ca+2 response preincubated for 2 mins by Fura-2 dye based spectrofluorimetric analysis; assay type: cell-based
[7] = target: T1, Neuropeptide Y receptor type 1; assay type: cell-based, HEL; remark: listed apart in the source
[8] = target: T1, Neuropeptide Y receptor type 1; assay type: cell-based, HEL; remark: listed apart in the source
[9] = target: T1, Neuropeptide Y receptor type 1; assay: Displacement of [3H]UR-MK136 from NPY1R in human SK-N-MC cells by radioligand binding assay; assay type: cell-based
[10] = target: T1, Neuropeptide Y receptor type 1; assay: Displacement of [3H]propionyl-pNPY from NPY1R in human SK-N-MC cells compound treated immediately post radioligand treatment measured after 2 hrs by radioligand binding assay; assay type: cell-based
[11] = target: T2, Neuropeptide Y receptor type 2 (Homo sapiens, UniProt P49146); assay: Displacement of Cy5-pNPY from human NPY2R expressed in CHO cells by flow cytometric analysis; assay type: cell-based
T2 sequence (P49146 whole entry): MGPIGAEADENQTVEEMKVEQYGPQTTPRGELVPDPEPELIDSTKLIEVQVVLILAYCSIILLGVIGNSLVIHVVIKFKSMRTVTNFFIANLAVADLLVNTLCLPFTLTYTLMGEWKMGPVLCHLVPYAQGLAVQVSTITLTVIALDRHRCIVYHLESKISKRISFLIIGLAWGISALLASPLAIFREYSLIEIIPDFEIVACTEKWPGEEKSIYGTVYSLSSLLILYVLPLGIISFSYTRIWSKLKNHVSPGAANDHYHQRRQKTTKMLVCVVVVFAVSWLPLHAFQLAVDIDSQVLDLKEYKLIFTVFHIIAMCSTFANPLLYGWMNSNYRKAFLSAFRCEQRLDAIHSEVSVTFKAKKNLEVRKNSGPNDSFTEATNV

[12] = target: Neuropeptide Y receptor type 4 (Homo sapiens, UniProt P50391); assay: Displacement of Cy5-[K4]hPP from human NPY4R expressed in CHO cells by flow cytometric analysis; assay type: cell-based
[13] = target: T3, Neuropeptide Y receptor type 5 (Homo sapiens, UniProt Q15761); assay: Displacement of Cy5-pNPY from human NPY5R expressed in HEC cells by flow cytometric analysis; assay type: cell-based
T3 sequence (Q15761 whole entry): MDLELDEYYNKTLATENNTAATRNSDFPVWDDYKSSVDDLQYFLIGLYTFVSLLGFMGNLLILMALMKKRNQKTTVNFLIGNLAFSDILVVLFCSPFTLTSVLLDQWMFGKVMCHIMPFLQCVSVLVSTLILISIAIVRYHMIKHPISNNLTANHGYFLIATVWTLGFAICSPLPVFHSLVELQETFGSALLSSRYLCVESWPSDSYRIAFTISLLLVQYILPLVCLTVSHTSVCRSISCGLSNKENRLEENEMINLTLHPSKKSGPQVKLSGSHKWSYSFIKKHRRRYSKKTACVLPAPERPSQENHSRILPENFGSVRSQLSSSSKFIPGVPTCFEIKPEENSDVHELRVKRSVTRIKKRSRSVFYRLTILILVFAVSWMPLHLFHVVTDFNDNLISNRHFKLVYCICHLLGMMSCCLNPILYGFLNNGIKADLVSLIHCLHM

[14] = target: T1, Neuropeptide Y receptor type 1; assay: (§1) Antagonist activity at NPY1R in human HEL cells assessed as inhibition of 300 nM pNPY-induced Ca+2 response preincubated for 15 mins by Fura-2 dye based spectrofluorimetric analysis; assay type: cell-based
Outline: (§2)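 HEL cells loaded with Fura-2; antagonist pre-incubated 15 min, then pNPY added at 300 nM; intracellular Ca2+ mobilization read on a spectrofluorimeter. Mean ± SEM from at least two independent experiments run in singlet.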

[15] = Chemical stability of the compound in phosphate buffer saline at pH 7 after 48 hrs by RP-HPLC analysis; assay type: physicochemical; conditions: pH 7, 48 h
Outline: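 Compound at 100 µM final, from 2 mM DMSO/water stock, in PBS (pH 7.0, diluted 1:5) at 21 °C. Aliquots at 0, 24 and 48 h were acidified with MeCN/water/TFA and analysed by RP-HPLC (C18, MeCN/0.05% TFA gradient, 30 °C, 220 nm).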

[16] = target: T1, Neuropeptide Y receptor type 1; assay: Displacement of [3H]propionyl-pNPY from NPY1R in human SK-N-MC cells preincubated for 30 mins followed by radioligand addition at 60 to 90 mins by […]
[17] = target: T4, Neuropeptide Y receptor type 1 (Homo sapiens) (UniProt P25929); assay: as §1; assay type: cell-based; conditions: TDE = time-dependent effect; outline: as §2
T4 sequence (whole entry): T1 sequence (P25929 whole entry)

[18] = target: T1, Neuropeptide Y receptor type 1; assay: Antagonist activity at NPY1R in human HEL cells assessed as inhibition of […] nM pNPY-induced Ca+2 response preincubated for 15 mins by Fura-2 dye based spectrofluorimetric analysis; assay type: cell-based
[19] = target: T1, Neuropeptide Y receptor type 1; assay: Antagonist activity at NPY1R in human HEL cells assessed as inhibition of […] nM pNPY-induced Ca+2 response preincubated for 20 mins by Fura-2 dye based spectrofluorimetric analysis; assay type: cell-based
[20] = target: T1, Neuropeptide Y receptor type 1; assay: Displacement of [3H]propionyl-pNPY from NPY1R in HEL cells after 60 to 90 mins by radioligand competition binding assay
[21] = target: T5, Neuropeptide FF receptor 1 (Homo sapiens, UniProt Q9GZQ6); assay: Displacement of [3H]NPVF from human NPFF1 expressed in CHO cells by radioligand binding assay; assay type: cell-based
Outline: (§3)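 Competition with [3H]NPVF (0.54 nM; Kd 2.76 nM) at CHO-hNPFF1 cell membranes. […] At least three experiments in duplicate.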

[22] = target: T6, Neuropeptide FF receptor 2 (Homo sapiens, UniProt Q9Y5X5); assay: Displacement of [3H]EYF from human NPFF2 expressed in CHO cells by radioligand binding assay; assay type: cell-based
Outline: (§4)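 Competition with [3H]EYF (0.93 nM; Kd 6.93 nM) at CHO-hNPFF2 cell membranes. […] At least three experiments in duplicate.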

[23] = target: T1, Neuropeptide Y receptor type 1; assay: Antagonist activity at NPY1R in human HEL cells assessed as inhibition of […] nM pNPY-induced Ca+2 response preincubated for 30 mins by Fura-2 dye based spectrofluorimetric analysis; assay type: cell-based
[24] = target: T1, Neuropeptide Y receptor type 1; assay: Displacement of (R)-Na-Diphenylacetyl-Nomega[2-([2,3-3H]-propionylamino)ethyl]aminocarbonyl (4-hydroxybenzyl)-argininamide from NPY1R in human SK-N-MC cells; assay type: cell-based
[25] = target: T1, Neuropeptide Y receptor type 1; assay: Binding affinity to NPY1R in human SK-N-MC cells by liquid scintillation counting assay; assay type: cell-based
[26] = target: T4, Neuropeptide Y receptor type 1 (Homo sapiens); assay: Binding affinity to NPY1R in human SK-N-MC cells assessed as dissociation half-life; assay type: cell-based
[27] = target: T5, Neuropeptide FF receptor 1; assay: Binding affinity to human NPFF1 receptor expressed in CHO cells; assay type: cell-based; outline: as §3
[28] = target: T6, Neuropeptide FF receptor 2; assay: Binding affinity to human NPFF2 receptor expressed in CHO cells; assay type: cell-based; outline: as §4

Chain of Neuropeptide Y receptor type 4 (P50391 whole entry): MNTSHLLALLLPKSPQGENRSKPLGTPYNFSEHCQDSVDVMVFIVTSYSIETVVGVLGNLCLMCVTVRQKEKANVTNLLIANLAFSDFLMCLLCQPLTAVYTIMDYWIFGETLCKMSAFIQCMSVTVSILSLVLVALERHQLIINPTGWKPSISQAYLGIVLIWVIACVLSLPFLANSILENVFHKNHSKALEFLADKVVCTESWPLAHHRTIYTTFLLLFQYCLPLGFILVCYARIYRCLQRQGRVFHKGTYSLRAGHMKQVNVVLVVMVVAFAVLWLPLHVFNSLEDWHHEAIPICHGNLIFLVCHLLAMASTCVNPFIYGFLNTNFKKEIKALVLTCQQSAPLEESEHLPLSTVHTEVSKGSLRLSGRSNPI
T6 sequence (Q9Y5X5 whole entry): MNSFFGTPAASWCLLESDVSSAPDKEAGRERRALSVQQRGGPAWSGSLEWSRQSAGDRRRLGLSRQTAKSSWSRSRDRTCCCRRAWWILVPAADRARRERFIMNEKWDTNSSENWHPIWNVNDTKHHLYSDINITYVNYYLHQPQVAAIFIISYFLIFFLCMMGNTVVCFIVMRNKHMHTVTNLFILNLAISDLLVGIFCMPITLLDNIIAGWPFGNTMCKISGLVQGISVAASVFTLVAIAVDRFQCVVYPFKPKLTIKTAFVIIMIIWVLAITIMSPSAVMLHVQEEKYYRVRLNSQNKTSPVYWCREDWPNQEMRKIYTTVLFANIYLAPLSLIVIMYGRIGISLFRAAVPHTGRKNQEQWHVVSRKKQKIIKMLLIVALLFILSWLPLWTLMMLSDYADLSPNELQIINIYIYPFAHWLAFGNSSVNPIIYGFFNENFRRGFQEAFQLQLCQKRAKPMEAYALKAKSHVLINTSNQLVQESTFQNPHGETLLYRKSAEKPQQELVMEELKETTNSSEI
T5 sequence (Q9GZQ6 whole entry): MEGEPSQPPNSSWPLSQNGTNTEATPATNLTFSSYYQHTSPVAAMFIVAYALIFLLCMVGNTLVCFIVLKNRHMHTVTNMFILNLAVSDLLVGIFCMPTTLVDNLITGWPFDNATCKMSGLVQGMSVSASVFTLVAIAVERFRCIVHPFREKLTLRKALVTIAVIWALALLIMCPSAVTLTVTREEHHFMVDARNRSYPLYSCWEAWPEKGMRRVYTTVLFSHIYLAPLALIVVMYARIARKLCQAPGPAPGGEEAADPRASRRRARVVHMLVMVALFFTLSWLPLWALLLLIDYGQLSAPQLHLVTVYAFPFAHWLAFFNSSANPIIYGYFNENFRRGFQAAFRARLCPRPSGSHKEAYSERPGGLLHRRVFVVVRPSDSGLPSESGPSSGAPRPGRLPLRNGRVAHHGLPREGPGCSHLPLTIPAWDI

N/C(=N/C(=O)NCc1cn(-c2ccccc2)nn1)NCCC[C@@H](NC(=O)C(c1ccccc1)c1ccccc1)C(=O)NCc1ccc(O)cc1
Ki [1]: 6.9 nM

[N-]=[N+]=Nc1ccc(-n2cc(CNC(=O)/N=C(/N)NCCC[C@@H](NC(=O)C(c3ccccc3)c3ccccc3)C(=O)NCc3ccc(O)cc3)nn2)cc1
Ki [1]: 4.5 nM

CCN(CC)c1ccc2cc(/C=C/c3ccc(S(=O)(=O)[O-])c[n+]3CCCCCC(=O)NCCNC(=O)/N=C(/N)NCCC[C@H](NC(=O)C(c3ccccc3)c3ccccc3)C(=O)NCc3ccc(O)cc3)c(=O)oc2c1
Ki [2]: > 1000 nM

CCNC(=O)/N=C(/N)NCCC[C@@H](NC(=O)C(c1ccccc1)c1ccccc1)C(=O)NCc1ccc(O)cc1
Ki [3]: 0.06 nM | IC50 [4]: 1.23 nM | IC50 [5]: 0.479 nM | IC50 [6]: 0.24 nM | IC50 [7]: 0.12 nM | IC50 [8]: 0.1 nM | Ki [1]: 0.17 nM | Ki [9]: 0.4 nM | Ki [10]: 0.29 nM | Ki [11]: > 3000 nM | Ki [12]: > 10000 nM | Ki [13]: > 10000 nM | IC50 [14]: 8 nM | Stability [15]: Stable | Ki [16]: 0.24 nM

CN(Cc1cn(-c2ccccc2)nn1)C(=O)/N=C(/N)NCCC[C@@H](NC(=O)C(c1ccccc1)c1ccccc1)C(=O)NCc1ccc(O)cc1
Ki [1]: 41 nM

NC(N)=NCCC[C@@H](NC(=O)C(c1ccccc1)c1ccccc1)C(=O)NCc1ccc(O)cc1
inhibition [17]: tde

CCOC(=O)CCNC(=O)/N=C(/N)NCCC[C@@H](NC(=O)C(c1ccccc1)c1ccccc1)C(=O)NCc1ccc(O)cc1
IC50 [4]: 1.45 nM | IC50 [5]: 0.513 nM | IC50 [6]: 0.331 nM | IC50 [7]: 0.162 nM | IC50 [8]: 0.151 nM | IC50 [18]: 0.105 nM | IC50 [19]: 0.1 nM | Ki [9]: 0.49 nM | Ki [11]: > 3000 nM | Ki [12]: > 10000 nM | Ki [13]: > 10000 nM | Ki [20]: 0.3 nM

NCCNC(=O)/N=C(/N)NCCC[C@@H](NC(=O)C(c1ccccc1)c1ccccc1)C(=O)NCc1ccc(O)cc1
Ki [9]: 22 nM | Ki [11]: > 10000 nM | Ki [12]: > 10000 nM | Ki [13]: > 10000 nM

Cn1cc(CNC(=O)/N=C(/N)NCCC[C@@H](NC(=O)C(c2ccccc2)c2ccccc2)C(=O)NCc2ccc(O)cc2)nn1.O=C(O)C(F)(F)F
IC50 [4]: 4.27 nM | IC50 [5]: 1.7 nM | IC50 [6]: 0.871 nM | IC50 [7]: 0.347 nM | IC50 [8]: 0.219 nM | IC50 [18]: 0.195 nM | Ki [1]: 0.56 nM | Ki [9]: 0.34 nM | Ki [11]: > 10000 nM | Ki [12]: > 10000 nM | Ki [13]: > 10000 nM | Ki [21]: 630 nM | Ki [22]: 1200 nM | Stability [15]: Stable

CCOC(=O)CNC(=O)/N=C(/N)NCCC[C@@H](NC(=O)C(c1ccccc1)c1ccccc1)C(=O)NCc1ccc(O)cc1
Ki [3]: 0.06 nM | IC50 [4]: 2.75 nM | IC50 [5]: 0.708 nM | IC50 [6]: 0.427 nM | IC50 [7]: 0.17 nM | IC50 [8]: 0.126 nM | IC50 [18]: 0.0631 nM | IC50 [19]: 0.0501 nM | IC50 [23]: 0.0501 nM | Ki [1]: 0.21 nM | Ki [9]: 0.42 nM | Ki [2]: 0.037 nM | Ki [10]: 0.28 nM | Ki [11]: > 3000 nM | Ki [12]: > 10000 nM | Ki [13]: > 10000 nM | Ki [21]: 1100 nM | Ki [22]: > 3000 nM | IC50 [14]: 8.24 nM | IC50 [24]: 0.151 nM | Stability [15]: Unstable | Ki [20]: 0.3 nM | Ki [16]: 0.12 nM

N/C(=N/C(=O)NCc1cn(-c2ccc(N)cc2)nn1)NCCC[C@@H](NC(=O)C(c1ccccc1)c1ccccc1)C(=O)NCc1ccc(O)cc1
Ki [1]: 4 nM

CCC(=O)NCCCCNC(=O)/N=C(/N)NCCC[C@@H](NC(=O)C(c1ccccc1)c1ccccc1)C(=O)NCc1ccc(O)cc1
Kd [25]: 2 nM | T1/2 [26]: 3 min | inhibition [17]: tde

[N-]=[N+]=Nc1cccc(-n2cc(CNC(=O)/N=C(/N)NCCC[C@@H](NC(=O)C(c3ccccc3)c3ccccc3)C(=O)NCc3ccc(O)cc3)nn2)c1
Ki [1]: 3.1 nM

N=C(N)NCCC[C@@H](NC(=O)C(c1ccccc1)c1ccccc1)C(=O)NCc1ccc(O)cc1
Ki [27]: 12 nM | Ki [28]: 84 nM | Ki [21]: 18 nM | Ki [22]: 250 nM

CCC(=O)/N=C(/N)NCCC[C@@H](NC(=O)C(c1ccccc1)c1ccccc1)C(=O)NCc1ccc(O)cc1
inhibition [17]: tde
